bCat nuc transl = modulators of beta-catenin nuclear translocation, primary screen, imaging, HeLa cells, immunofluorescence, high-content; actives 0.3% (n = 190,000); nuclear translocation activity, % at 5 µM; AID 1665, 2009;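 active means nuclear translocation activity above 50% at 5 µM, with a well cell count of 50 or more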;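 further: per-cell ratio of nuclear to cytoplasmic median beta-catenin stain intensity; plate controls were DMSO negative control for no effect and GSK-3 inhibitor IX positive control for full effect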
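Technique: fluorescence imaging of beta-catenin antibody stain plus DAPI / Material: human HeLa cell line / Incubation: compound treatment 24 h, 37°C, 5% CO2 / Read-out basis: % activation of per-cell nuclear versus cytoplasmic median beta-catenin signal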
Autophagy mod = autophagy modulators in MEF cells, primary screen, imaging, high-content, MEF GFP-LC3. calls only at 10 µM (by protocol). MEF GFP-LC3 puncta imaging; test concentration mostly 10 µM. actives 0.98% (n = 190,000);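 active means percentage of spot-positive cells more than 3 SD above its plate mean, without a fluorescence outlier flag or 80% toxicity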;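 further: spot-positive cell cutoff set from DMSO-treated cells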
Dynein transport = inhibitors of GR-EGFP nuclear translocation, primary screen, dynein cargo transport inhibitor project, imaging, high-content, 3617.4 mouse cells; test concentration mostly 20 µM; stimulated with dexamethasone, 1 µM; active compounds read low; z-score, hits read low; actives 0.47% (n = 220,000);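 active means plate z-score of nuclear minus cytoplasmic receptor signal below a set negative limit, without overly bright fluorescence or cell loss, cut at about -3.5 in these data, passing the limit was not always enough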;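 further: z-score of nuclear minus cytoplasmic ring GR-EGFP intensity difference per well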
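Also added: dexamethasone, 1.0 µM final. Medium: tet-free, stripped-serum medium. Detection: fixed, Hoechst-stained cells imaged at 10x for EGFP. Read-out: nuclear-to-cytoplasmic GR-EGFP distribution per well. Times: induction 48 h, compound 1 h, agonist 30 min.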
CHOP inhibitor = inhibitors of CHOP promoter induction, primary screen, cell-based, unfolded protein response, luciferase reporter. CHO-K1 CHOP-promoter luciferase, tunicamycin-induced, 15-18 h. inhibition, % at 10 µM. actives 3.8% (n = 220,000). AID 2732, 2010;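 active means compounds that reduced the stress-induced luciferase reporter signal by more than about 70% of percent inhibition, limit read from the data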;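 further: 0% = tunicamycin plus vehicle and 100% = wells without tunicamycin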
MT stabilize HCS = microtubule stabilizers in HeLa cells, primary screen, imaging, high-content imaging. HeLa tubulin immunostaining HCS, 24 h; share of cells brighter than vehicle mean+2SD. % tubulin-high responders, % at 10 µM. actives 0.83% (n = 200,000);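 active means plate Z-score above 3 for both tubulin-high and condensed-nucleus cell shares, with cell loss under 80%, at 10 µM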;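 further: anti alpha tubulin signal scored within the nucleus-defined area of each cell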
Lmaj promast = Leishmania major promastigote growth inhibition, primary screen; Leishmania major promastigotes, resazurin fluorescence viability; inhibition, % at 10 µM; actives 9% (n = 200,000); in the data active means inhibition above about 50%;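 further: promastigotes grown with compound for 44 hours at 28 °C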
* hit, by the source's call; i = inactive; x = not tested or not shown; + = active, no number. This is a sample that favours compounds with a hit; in the whole collection about 12% have one here.

SMILES	bCat nuc transl	Autophagy mod	Dynein transport	CHOP inhibitor	MT stabilize HCS	Lmaj promast
CCCCSc1nnc(-c2ccccc2)c2ccccc12	1	i	0.35	82*	4	7
O=C(CCc1ccc(Oc2cc([N+](=O)[O-])cc([N+](=O)[O-])c2)cc1)NC1CCCC1	2	i	1.4	6	2	99*
Cc1cc(C)n(C(=O)c2ccc([N+](=O)[O-])c(Cl)c2)n1	x	i	1.6	35	5	92*
Cc1onc(-c2c(Cl)cccc2Cl)c1C(=O)c1c[nH]c(C(=O)NCCCN2CCOCC2)c1	0	i	4.1	0	2	-1
O=C(N/N=C/c1ccncc1)c1ccccc1OCc1ccc(Br)cc1	-4	i	-0.029	11	1	100*
c1ccc(-c2nc(N3CCN(c4ccccc4)CC3)nc(-n3ccnc3)n2)cc1	-3	i	0.26	8	4	67*
CSc1nnc(CSCc2ccc(Cl)cc2Cl)n1-c1ccccc1	x	i	0.62	79*	2	-3
O=C(NC(=S)NCc1cccnc1)c1cccc2ccccc12	0	i	-0.11	8	3	-4
CCN1CCN(c2cc3c(nn2)Oc2ccccc2N3C)CC1	1	i	0.22	-22	3	15
CCN1CCN(CCCCSc2ccccc2)CC1	0	i	-0.22	6	2	78*
CCCCCC(=O)N/N=C(\C)c1ccc(N2CCCCC2)cc1	-3	i	-0.63	76*	2	-7
CCn1c(SCc2nc3scc(-c4ccccc4)c3c(=O)[nH]2)nnc1-c1ccc(Cl)cc1	1	i	-0.2	93*	5	-8
Cc1ccc(S(C)(=O)=O)cc1S(=O)(=O)Nc1ccccc1	0	i	-1.2	34	3	50*
Cc1c(C(=O)NC(=S)Nc2ccc(NC(=O)c3cccs3)cc2)cccc1[N+](=O)[O-]	x	i	-0.54	x	2	98*
COc1ccc(-c2cc(C(F)(F)F)nc(-n3ccnc3)n2)cc1	3	i	0.28	-8	1	16
CCN(CC)C(=O)c1sc2nc(-c3cccs3)cc(-c3ccc(Cl)cc3)c2c1N	1	+	0.94	-9	2	33
Cc1[nH]c(C)c2c(=O)[nH]ncc12	0	x	-0.73	7	x	x
CCCC(=O)Nc1cc(Cl)ccc1C	-3	i	-0.51	9	5	0
CC1(C)Cc2c(ccc3ccccc23)/C(=C/C#N)N1	0	i	-0.74	71*	2	-3
CCOc1ccc(CNC(=S)N/N=C\c2ccc([N+](=O)[O-])cc2)cc1	1	i	0.048	46	4	0
COC(=O)c1ccccc1N/C=C/C(=O)c1ccc(Br)cc1	0	i	0.32	21	1	73*
O=C1N/C(=C\c2ccc(N3CCOCC3)c(F)c2)C(=O)N1Cc1ccccc1	1	i	0.54	85*	2	2
Cc1nn(CC(O)CN2c3ccccc3Sc3ccccc32)c(C)c1Br (stereo not given)	x	i	-0.97	77*	1	64*
N#CCCN(Cc1ccccc1)C(=S)Nc1ccccc1	x	i	-0.0089	-1	3	52*
O=C(NCc1ccc2c(c1)OCO2)c1cc2n(n1)C(C(F)(F)F)CC(c1ccc3c(c1)OCO3)N2 (stereo not given)	x	i	-0.96	47	4	-6
O=C(CSc1ccc(-c2cccs2)nn1)NCc1ccccc1Cl	-1	i	-0.32	16	4	14
CC(=O)Nc1cccc(NC=C(C#N)C#N)c1	-2	i	-0.45	10	3	-3
O=C(c1cc2n(n1)C(C(F)(F)F)CC(c1ccco1)N2)N1CCN(c2ccccn2)CC1 (stereo not given)	-3	i	-0.58	30	2	-1
CCCC(c1nnnn1Cc1cccs1)N1CCN(c2nc3ccccc3s2)CC1 (stereo not given)	0	i	-0.95	49	4	97*
CNC(=S)N/N=C(\C)c1ccc(N2CCOCC2)cc1	1	i	-0.52	-21	4	0

High-throughput results deposited in PubChem BioAssay by several laboratories.
